In ChEMBL document CHEMBL5154713, “Illuminating a Dark Kinase: Structure-Guided Design, Synthesis, and Evaluation of a Potent Nek1 Inhibitor and Its Effects on the Embryonic Zebrafish Pronephros” (J Med Chem, 2022):

Tests used:
[1] = target: Serine/threonine-protein kinase Nek7 (Homo sapiens) (UniProt Q8TDX7); assay: Inhibition of recombinant human NEK7 (2 to end residues) assessed as residual activity at 1 uM using FLAKSFGSPNRAYKK as substrate measured after 40 mins in presence of [gamma33P]ATP by radiometric scintillation counting method relative to control
Outline: (§1)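 Commercial radiometric panel of 50 kinases. Each recombinant human kinase was tested at a single compound concentration of 1 μM. ATP was set within 15 μM of the apparent Km for ATP for each kinase. Residual activity is relative to control and is the mean of two independent experiments.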

Homo sapiens = organism: Homo sapiens; assay: Inhibition of human full length recombinant CDK2/cyclinE assessed as residual activity at 1 uM using histone H1 as substrate incubated for 40 mins in presence of [gamma 33P]-ATP by radiometric scintillation counting assay relative to control; outline: as §1
[2] = target: Calcium/calmodulin-dependent protein kinase kinase 2 (Homo sapiens) (UniProt Q96RR4); assay: Inhibition of human full length CAMKK2 assessed as residual activity at 1 uM using calmodulin as substrate incubated for 40 mins in presence of [gamma 33P]-ATP by radiometric scintillation counting assay relative to control; outline: as §1
[3] = target: Serine/threonine-protein kinase PLK3 (Homo sapiens) (UniProt Q9H4B4); assay: Inhibition of recombinant human Plk3 (19 to 301 residues) assessed as residual activity at 1 uM using casein as substrate measured after 40 mins in presence of [gamma33P]ATP by radiometric scintillation counting method relative to control; outline: as §1
[4] = target: Phosphatidylinositol 4,5-bisphosphate 3-kinase catalytic subunit alpha isoform (Homo sapiens) (UniProt P42336); assay: Inhibition of human full length recombinant PI3Kalpha assessed as residual activity at 1 uM using phosphatidylinositol 4,5-bisphosphate as substrate incubated for 40 mins in presence of ATP by HTRF assay relative to control
[5] = Toxicity in wild-type Zebrafish embryos assessed as lethality at 30 uM measured after 72 hrs; set-up: species or system Danio rerio; details: in vivo
Outline: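 Wild-type zebrafish embryos with intact chorions were selected at 4 hpf, 15 per group, in E3 medium. At 6 hpf a 10× dilution of a DMSO stock was added to give final concentrations of 0.05–30 μM. Survival was scored every 24 h by heartbeat over 120 h. The 30 μM group was run in 5 replicates and the others at least in triplicate.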

[6] = target: Serine/threonine-protein kinase Nek6 (Homo sapiens) (UniProt Q9HC98); assay: Inhibition of human NEK6 (2 to end residues) assessed as residual activity at 1 uM using FLAKSFGSPNRAYKK as substrate incubated for 40 mins in presence of [gamma 33P]-ATP by radiometric scintillation counting assay relative to control; outline: as §1
[7] = target: Inhibitor of nuclear factor kappa-B kinase subunit epsilon (Homo sapiens) (UniProt Q14164); assay: Inhibition of human full length recombinant IKKepsilon assessed as residual activity at 1 uM using casein as substrate incubated for 40 mins in presence of [gamma 33P]-ATP by radiometric scintillation counting assay relative to control; outline: as §1
Chain of Inhibitor of nuclear factor kappa-B kinase subunit epsilon (Homo sapiens) (Q14164 whole entry): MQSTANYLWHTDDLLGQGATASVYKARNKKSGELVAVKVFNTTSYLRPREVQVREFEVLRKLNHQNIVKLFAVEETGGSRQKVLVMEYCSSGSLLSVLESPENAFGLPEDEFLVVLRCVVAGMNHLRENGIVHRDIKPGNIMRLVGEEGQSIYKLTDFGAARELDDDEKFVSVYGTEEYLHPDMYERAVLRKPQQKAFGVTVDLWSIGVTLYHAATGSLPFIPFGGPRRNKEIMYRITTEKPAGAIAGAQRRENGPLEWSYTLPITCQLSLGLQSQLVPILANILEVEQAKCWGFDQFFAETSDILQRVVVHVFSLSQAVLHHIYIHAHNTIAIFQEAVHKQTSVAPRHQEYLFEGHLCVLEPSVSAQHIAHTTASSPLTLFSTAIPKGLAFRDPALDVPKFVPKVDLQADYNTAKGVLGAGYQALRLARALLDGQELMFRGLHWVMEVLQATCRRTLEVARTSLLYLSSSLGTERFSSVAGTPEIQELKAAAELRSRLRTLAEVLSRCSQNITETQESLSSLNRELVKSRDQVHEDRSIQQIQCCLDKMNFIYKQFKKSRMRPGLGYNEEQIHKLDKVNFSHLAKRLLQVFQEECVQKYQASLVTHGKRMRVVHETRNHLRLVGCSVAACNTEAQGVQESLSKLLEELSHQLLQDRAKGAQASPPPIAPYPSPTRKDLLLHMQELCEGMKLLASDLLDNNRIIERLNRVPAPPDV

Chain of Calcium/calmodulin-dependent protein kinase kinase 2 (Homo sapiens) (Q96RR4 2-588 limits assumed): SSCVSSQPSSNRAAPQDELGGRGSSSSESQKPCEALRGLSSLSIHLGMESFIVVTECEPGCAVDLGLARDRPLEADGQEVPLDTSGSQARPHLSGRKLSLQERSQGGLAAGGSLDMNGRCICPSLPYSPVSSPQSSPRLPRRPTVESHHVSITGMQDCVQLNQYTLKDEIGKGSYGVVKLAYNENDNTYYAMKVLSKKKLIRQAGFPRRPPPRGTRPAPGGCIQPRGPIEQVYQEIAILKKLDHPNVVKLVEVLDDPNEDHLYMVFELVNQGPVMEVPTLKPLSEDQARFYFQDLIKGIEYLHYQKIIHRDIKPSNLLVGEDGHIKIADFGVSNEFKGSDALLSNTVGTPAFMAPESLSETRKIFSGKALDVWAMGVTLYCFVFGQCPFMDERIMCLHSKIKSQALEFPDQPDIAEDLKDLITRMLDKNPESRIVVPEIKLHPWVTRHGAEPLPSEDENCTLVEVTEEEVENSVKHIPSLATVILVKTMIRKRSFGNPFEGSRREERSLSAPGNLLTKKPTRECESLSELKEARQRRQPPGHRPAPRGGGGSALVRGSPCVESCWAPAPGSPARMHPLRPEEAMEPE
Chain of Phosphatidylinositol 4,5-bisphosphate 3-kinase catalytic subunit alpha isoform (Homo sapiens) (P42336 whole entry, canonical isoform): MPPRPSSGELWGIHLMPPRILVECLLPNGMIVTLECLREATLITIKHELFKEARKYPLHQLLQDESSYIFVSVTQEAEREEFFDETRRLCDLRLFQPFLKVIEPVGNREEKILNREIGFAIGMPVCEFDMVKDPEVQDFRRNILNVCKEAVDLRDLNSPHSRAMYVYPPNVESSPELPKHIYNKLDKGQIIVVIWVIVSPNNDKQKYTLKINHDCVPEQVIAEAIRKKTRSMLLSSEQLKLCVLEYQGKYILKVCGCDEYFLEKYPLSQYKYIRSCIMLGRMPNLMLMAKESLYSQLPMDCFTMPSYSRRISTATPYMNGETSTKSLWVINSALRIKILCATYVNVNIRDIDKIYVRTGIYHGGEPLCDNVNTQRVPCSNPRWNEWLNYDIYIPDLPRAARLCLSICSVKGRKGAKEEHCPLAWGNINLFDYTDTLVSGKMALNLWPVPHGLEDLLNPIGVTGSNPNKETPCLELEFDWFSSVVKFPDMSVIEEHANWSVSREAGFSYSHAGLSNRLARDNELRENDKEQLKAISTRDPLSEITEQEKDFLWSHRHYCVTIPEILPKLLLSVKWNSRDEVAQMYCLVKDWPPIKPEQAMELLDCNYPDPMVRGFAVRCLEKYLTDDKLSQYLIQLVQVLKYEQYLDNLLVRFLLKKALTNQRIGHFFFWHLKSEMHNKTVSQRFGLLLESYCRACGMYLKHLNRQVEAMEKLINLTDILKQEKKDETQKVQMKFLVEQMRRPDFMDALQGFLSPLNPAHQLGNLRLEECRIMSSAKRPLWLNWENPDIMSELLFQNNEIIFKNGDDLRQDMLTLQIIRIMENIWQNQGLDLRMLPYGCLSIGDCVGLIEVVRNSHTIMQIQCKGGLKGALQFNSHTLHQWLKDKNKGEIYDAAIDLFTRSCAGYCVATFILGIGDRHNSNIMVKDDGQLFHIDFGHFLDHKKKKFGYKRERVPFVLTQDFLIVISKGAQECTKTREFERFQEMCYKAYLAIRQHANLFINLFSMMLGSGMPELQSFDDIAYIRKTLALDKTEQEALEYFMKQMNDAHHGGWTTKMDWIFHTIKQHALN
Chain of Serine/threonine-protein kinase PLK3 (Homo sapiens) (Q9H4B4 whole entry, looked up, the tested form may be a part, canonical isoform): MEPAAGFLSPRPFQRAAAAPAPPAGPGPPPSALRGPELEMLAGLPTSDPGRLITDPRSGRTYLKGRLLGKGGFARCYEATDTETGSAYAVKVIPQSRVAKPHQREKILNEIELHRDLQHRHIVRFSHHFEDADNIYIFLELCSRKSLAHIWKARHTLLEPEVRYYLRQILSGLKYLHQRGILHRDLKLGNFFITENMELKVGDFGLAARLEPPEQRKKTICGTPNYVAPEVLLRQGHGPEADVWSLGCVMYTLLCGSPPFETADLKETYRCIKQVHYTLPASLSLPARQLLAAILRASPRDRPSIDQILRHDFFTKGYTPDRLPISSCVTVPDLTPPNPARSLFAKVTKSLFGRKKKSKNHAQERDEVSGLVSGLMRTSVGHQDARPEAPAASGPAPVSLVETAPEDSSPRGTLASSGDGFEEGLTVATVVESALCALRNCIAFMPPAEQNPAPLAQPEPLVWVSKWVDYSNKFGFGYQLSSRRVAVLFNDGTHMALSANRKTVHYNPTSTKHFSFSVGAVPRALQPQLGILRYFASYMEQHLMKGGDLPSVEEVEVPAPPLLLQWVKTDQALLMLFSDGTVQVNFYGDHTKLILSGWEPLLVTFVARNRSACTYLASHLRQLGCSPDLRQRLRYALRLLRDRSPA
Chain of Serine/threonine-protein kinase Nek6 (Homo sapiens) (Q9HC98 whole entry): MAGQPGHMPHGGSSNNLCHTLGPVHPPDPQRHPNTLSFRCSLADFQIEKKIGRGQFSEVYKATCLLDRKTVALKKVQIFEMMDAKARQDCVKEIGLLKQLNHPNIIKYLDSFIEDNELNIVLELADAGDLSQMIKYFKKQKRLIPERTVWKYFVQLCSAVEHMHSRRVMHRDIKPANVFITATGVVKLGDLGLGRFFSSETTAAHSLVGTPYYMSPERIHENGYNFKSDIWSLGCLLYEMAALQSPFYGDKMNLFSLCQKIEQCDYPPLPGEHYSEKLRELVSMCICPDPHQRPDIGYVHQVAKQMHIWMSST
Chain of Serine/threonine-protein kinase Nek7 (Homo sapiens) (Q8TDX7 whole entry, looked up): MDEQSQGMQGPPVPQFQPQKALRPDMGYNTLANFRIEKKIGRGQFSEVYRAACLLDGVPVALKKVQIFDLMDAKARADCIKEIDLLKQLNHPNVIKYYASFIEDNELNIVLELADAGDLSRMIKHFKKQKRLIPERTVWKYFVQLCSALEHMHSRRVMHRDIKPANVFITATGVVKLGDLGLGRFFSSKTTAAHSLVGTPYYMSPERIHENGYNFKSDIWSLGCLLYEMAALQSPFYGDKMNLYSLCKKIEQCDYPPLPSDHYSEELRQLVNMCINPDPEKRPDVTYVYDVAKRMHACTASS

Question: Which results are given for `O=S(=O)(N[C@@H](CO)Cc1c[nH]c2ccccc12)c1ccc(-c2ccnc3[nH]ccc23)cc1`?
Answer: Activity [1]: > 75%; Activity (Homo sapiens): > 75%; Activity [2]: > 75%; Activity [3]: > 75%; Activity [4]: > 75%; Activity [5]: Toxic; Activity [6]: > 75%; Activity [7]: > 75%
